# Source: ChEMBL document CHEMBL4049454, “7-Substituted 2-Nitro-5,6-dihydroimidazo[2,1-b][1,3]oxazines: Novel Antitubercular Agents Lead to a New Preclinical Candidate for Visceral Leishmaniasis” (J Med Chem, 2017)
# Active and inactive are the calls of the source. The rule behind the calls is not given here.
# Assays:
# [1] = Apparent permeability from apical to basolateral side in human Caco2 cells after 150 mins by LC-MS/MS analysis; format: ADME, cell-based; details: Caco-2
# [2] = Apparent permeability from basolateral to apical side in human Caco2 cells after 150 mins by LC-MS/MS analysis; format: ADME, cell-based; details: Caco-2
# [3] = tested on: Mycobacterium tuberculosis; assay: Antitubercular activity against Mycobacterium tuberculosis infected in BALB/c mouse assessed as reduction in bacterial burden at 100 mg/kg, po qd administered every 5 days a week for 3 weeks; format: functional, organism-based
# Summary of the method: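 Acute infection model in BALB/c mice: dosing at 100 mg/kg daily, 5 days a week for 3 weeks, starting day 11 after infection. Read-out is CFU reduction in treated mice, usually reported as a ratio of mean CFU reduction versus mice given the reference nitroimidazole.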
# [4] = tested on: Trypanosoma cruzi; assay: […] activity against Trypanosoma cruzi infected in human MRC-5 cells by luciferase reporter gene assay; format: functional, cell-based; details: MRC5
# Summary of the method: (§1)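 Run at LMPH as IC50 determinations. L. infantum was grown in primary peritoneal mouse macrophages and T. cruzi on human lung fibroblasts (MRC-5). Each value is the mean of at least two independent determinations, run alongside MRC-5 and macrophage cytotoxicity tests.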
# [5] = tested on: Leishmania infantum; assay: Antileishmanial activity against Leishmania infantum infected in primary peritoneal mouse macrophages by luciferase reporter gene assay; format: functional; summary of the method: as §1
# [6] = Extrapolated AUCinfinity in swiss albino mouse plasma at 40 mg/kg, po by LC-MS/MS analysis
smiles,measurement,setting,value
C[C@]1(COc2ccc(OC(F)(F)F)cc2)Cn2cc([N+](=O)[O-])nc2O1,Papp A→B at […],[1],22.6 ×10⁻⁶ cm/s
same,Papp B→A at […],[2],24.7 ×10⁻⁶ cm/s
O=[N+]([O-])c1cn2c(n1)OC[C@@H](OCc1ccc(OC(F)(F)F)cc1)C2,Activity,[3],Active
O=[N+]([O-])c1cn2c(n1)OC(COc1ccc(-c3ccc(F)cc3)cc1)CC2 (stereo not drawn),IC50,[4],63 nM
O=[N+]([O-])c1cn2c(n1)OC(COc1ccc(OC(F)(F)F)cc1)CC2 (stereo not drawn),IC50,[4],61 nM
O=[N+]([O-])c1cn2c(n1)OC(COc1ccc(-c3ccc(F)nc3)nc1)CC2 (stereo not drawn),IC50,[5],> 64000 nM
O=[N+]([O-])c1cn2c(n1)OC(COCc1ccc(-c3ccc(OC(F)(F)F)cc3)cc1)CC2 (stereo not drawn),AUC(0-inf),[6],47100 ng·h/mL
C[C@]1(COCc2ccc(-c3ccc(OC(F)(F)F)cc3)cc2)CCn2cc([N+](=O)[O-])nc2O1,Activity,[3],Active
